Only some compounds are listed: those with a hit (about 2.3% of all), similar ones and a draw of the others.
MEKK3 PB1 HTS: MEKK3-MEK5 PB1 interaction, increase or decrease; bead-based flow cytometry, Alexa488-MEK5 binding to MEKK3; actives lie on both sides; 0 = blocked by unlabeled MEK5, 100 = vehicle; Q99759; AID 1529; binding response (% of control), % at 10 µM; actives 1.4% (n = 290,000);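 active means binding response more than 3 SD above or below the average of its plate-row segment, actives on both sides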;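 further: Alexa488 bead fluorescence after subtracting the streptavidin-only scavenger bead signal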
Target sequence (Q99759 whole entry, looked up): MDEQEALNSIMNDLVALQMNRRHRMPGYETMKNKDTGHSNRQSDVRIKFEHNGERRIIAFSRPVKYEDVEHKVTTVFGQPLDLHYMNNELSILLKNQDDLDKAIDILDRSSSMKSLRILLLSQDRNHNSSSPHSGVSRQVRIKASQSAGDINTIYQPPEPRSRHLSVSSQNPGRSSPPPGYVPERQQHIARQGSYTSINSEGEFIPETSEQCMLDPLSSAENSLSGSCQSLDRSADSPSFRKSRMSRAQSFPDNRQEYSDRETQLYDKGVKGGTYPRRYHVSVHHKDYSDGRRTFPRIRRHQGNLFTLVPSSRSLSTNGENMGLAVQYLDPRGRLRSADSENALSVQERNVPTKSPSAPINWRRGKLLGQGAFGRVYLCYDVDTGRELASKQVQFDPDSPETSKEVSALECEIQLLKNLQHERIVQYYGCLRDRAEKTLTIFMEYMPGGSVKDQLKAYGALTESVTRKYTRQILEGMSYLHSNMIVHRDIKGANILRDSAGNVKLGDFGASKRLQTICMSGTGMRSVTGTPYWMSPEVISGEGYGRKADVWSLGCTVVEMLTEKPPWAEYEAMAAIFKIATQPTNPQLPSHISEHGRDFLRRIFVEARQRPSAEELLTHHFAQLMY
MEKK2mut PB1 HTS: signal of MEK5 binding to mutant human MEKK2 PB1 domain; percent response, % at 10 µM; bead flow cytometry, Alexa488-MEK5 binding to MEKK2 mutant; actives 0.35% (n = 290,000); AID 1530; in the data active means percent response above about 24%, passing the limit was not always enough
MEKK2wt PB1 HTS: raises or lowers MEK5 binding to wildtype human MEKK2 PB1 domain; Q9Y2U5; bead flow cytometry, Alexa488-MEK5 binding to MEKK2 WT; actives lie on both sides; binding response (% of control), % at 10 µM; actives 1.1% (n = 290,000); in the data active means binding response below about 67% or above about 130%
Arr AP2 block: blocks beta-arrestin peptide binding to AP2 adaptin; AID 504490; actives 0.31% (n = 340,000); inhibition, % at 10 µM; FITC-arrestin peptide / GST-AP2 beads, flow cytometry; AP2 beta2 appendage carries R879A mutation;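 active means inhibition above a set limit, near 3 SD of compounds lacking own fluorescence, cut at about 54% in these data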;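 further: plate controls were DMSO wells for no effect and 5 µM unlabelled arrestin peptide for full effect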
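test system = AP2 appendage R879A on GSH beads | buffer or medium = PBS plus Tween 20 (0.05%) and BSA (0.1%) | incubation = 12 min plus 1 h, RT | detection = bead flow cytometry, FITC channel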
MEKK2wt confirm: raises or lowers MEK5 binding to wildtype human MEKK2, retest; shares compounds with MEKK3 PB1 HTS; bead flow cytometry, Alexa488-MEK5 binding to MEKK2 WT; actives lie on both sides; binding response (% of control), % at 10 µM; actives 2.4% (n = 5,900); in the data active means binding response below about 16% or above about 210%; inactive means in between
MEKK2mut-MEK5: signal of MEK5 binding to mutant human MEKK2, retest; shares compounds with MEKK3 PB1 HTS; bead flow cytometry, Alexa488-MEK5 binding to MEKK2 mutant; percent response, % at 10 µM; actives 2% (n = 5,900); AID 1893; in the data active means percent response mostly above about 71%, no sharp cut-off; inactive means mostly below about 38%;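 further: higher means compound restores mutant binding toward wildtype level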
MEKK3-MEK5 inh: confirmation of inhibitors of MEK5 binding to human MEKK3. binding response (% of control), % at 10 µM. actives 1.8% (n = 5,900). bead flow cytometry, Alexa488-MEK5 binding to MEKK3; stronger effect = lower value. shares compounds with MEKK3 PB1 HTS;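 active means binding response below 72% of control, or above a set upper limit, though filed actives all read lower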;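 further: 100% = DMSO only wells and 0% = binding blocked by excess unlabeled MEK5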
* = called active by the depositor; / = no result shown; [ ] = dose if it differs, or a comment.

SMILES	MEKK3 PB1 HTS	MEKK2mut PB1 HTS	MEKK2wt PB1 HTS	Arr AP2 block	MEKK2wt confirm	MEKK2mut-MEK5	MEKK3-MEK5 inh
O=C(C(=O)N1CCc2ccccc2C1)c1cn(CC(=O)N2CCCC2)c2ccccc12	131*	2	110	8	101	2	103
Cc1cnn(C(=O)c2cc(-c3ccccn3)nc3ccc(Cl)cc23)c1	101	0	97	-3	/	/	/
COc1cc(-c2nc(-c3ccc(NC(=O)c4ccc5c(c4)OCO5)cc3)no2)cc(OC)c1OC	111	-2	45*[inhibitor]	-5	101	-5	96
N#CNC(=Nc1cccc(F)c1)SCc1cccc(F)c1	136*	1	107	29	105	2	100
Cc1occc1-c1nnc(SCC(=O)N2CCCC(C)C2)o1 (configuration not stated)	/	/	/	7	/	/	/
CCOC(=O)c1sc(NC(=O)CSc2nc3c(c(=O)n2-c2ccc(C)cc2)SCC3)c(C(=O)OCC)c1C	71*[inhibitor]	8	73	17	95	7	101
CCOc1cc(CNC(C)(C)CO)cc(Br)c1OCc1ccc(Cl)cc1Cl	117	75*	262*	4	202	67	116
c1ccc(CN2CCC(Nc3nc(-c4cccs4)nc4ccccc34)CC2)cc1	116	27	188*	-14	173	40	112
COc1cccc(Oc2ccc(C(F)(F)F)cc2NC(=O)c2cccc(F)c2)c1	111	5	110	-6	/	/	/
COc1ccc(-c2cc3ccccc3n2CC(O)Cn2nc(C)cc2C)cc1 (configuration not stated)	107	6	107	10	/	/	/
Cc1ccc(S(=O)(=O)c2c(C)cc(C)nc2N2CCOCC2)cc1	97	-41	98	4	/	/	/
Cc1ccc(/C=C(\C#N)C(=O)Nc2c(C)cccc2C)s1	105	3	99	1	/	/	/
O=C(CN1CCCC1=O)NC1C2CC3CC(C2)CC1C3 (configuration not stated)	105	1	108	-3	/	/	/
O=C(CN1C(=O)NC2(CCCCCC2)C1=O)N1CCC(Cc2ccccc2)CC1	3.0*[inhibitor]	-1	3.0*[inhibitor]	-3	99	-4	96
O=C(NC1=NCCS1)c1cccc2ccccc12	105	3	102	17	/	/	/
Cc1ccc(NC(=O)NNC(=O)C2CC(c3cccnc3)=NO2)cc1 (configuration not stated)	89	-5	92	2	/	/	/
Clc1ccc2c(N/N=C/c3cccc(Br)c3)ccnc2c1	88	1	121	27	/	/	/
C=CCn1c(=O)c2c3c(sc2n2c(Nc4ccccc4)nnc12)CCCC3	10*[inhibitor]	-22	13*[inhibitor]	-1	91	-31	96
O=C1c2nccnc2C(=O)N1c1ccc(F)cc1	130*	0	112	-20	105	6	100
CCc1nnc(NC(=O)Cc2c[nH]c3ccccc23)s1	138*	7	121	-9	103	5	107
CC1CCN(Cc2cc(=O)oc3ccc4ccccc4c23)CC1	98	1	93	3	/	/	/
CCSc1nnc(NC(=O)C2Cc3ccccc3CN2S(=O)(=O)CC)s1 (configuration not stated)	12*[inhibitor]	-1	16*[inhibitor]	-10	99	2	104
Cc1cccc(OCC(=O)Nc2ccccc2C(=O)N2CCOCC2)c1	130*	1	108	-1	97	-1	98
CCS(=O)(=O)N1CCN=C1SCc1cccnc1	101	3	101	4	/	/	/
CCN1CCN(c2cc(-c3ccccc3)nc3cc(-c4cccc(F)c4)nn23)CC1	122*	49*	146*	-5	182	39	108
SMILES	MEKK3 PB1 HTS	MEKK2mut PB1 HTS	MEKK2wt PB1 HTS	Arr AP2 block	MEKK2wt confirm	MEKK2mut-MEK5	MEKK3-MEK5 inh
NS(=O)(=O)c1ccc(NS(=O)(=O)c2ccc(NC(=S)Nc3ccccc3)cc2)cc1	4.0*[inhibitor]	1	99	6	101	-6	102
NC(=O)C1CCN(C(=O)/C(=C/c2ccccc2)NC(=O)c2ccccc2)CC1	108	2	109	-9	/	/	/
OC(COc1ccc(CNCCc2ccccc2F)cc1)CN1CCCCC1 (configuration not stated)	102	58*	168*	13	140	15	109
COc1ccc(/C=C(/NC(=O)c2ccco2)C(=O)N2CCCC2=O)cc1	64*[inhibitor]	-26	59*[inhibitor]	11	97	-12	94
COc1ccc(NC(=O)N(Cc2cccs2)Cc2cc3cc4c(cc3[nH]c2=O)OCO4)cc1	137*	1	100	/	99	2	104
Cc1cc(NCc2ccccc2)nc2ccccc12	99	3	106	6	/	/	/
CN(C)c1ccc([C@@H]2[C@@H]([N+](=O)[O-])[C@H]3C=Cc4ccccc4N3[C@H]2C(=O)c2ccc(Cl)cc2)cc1	80	6	1.0*[inhibitor]	14	92	-3	94
CCOC(=O)N1CCC(N(CCN(C)C)C(=S)Nc2cccc(C)c2)CC1	138*	0	108	-3	105	0	103
CC(C)COP(=O)(OCC(C)C)C(O)c1ccc2c(c1)OCO2 (configuration not stated)	130*	26	121	13	98	-5	100
CCn1cc(CN2CCCC(C(=O)Nc3cccc(-c4cc5ccccc5[nH]4)c3)C2)c(C)n1 (configuration not stated)	107	21	154*	9	176	39	104
Cc1ccc(NC(=O)C(=O)NCCOc2ccc(Cl)cc2)c(C)c1	128*	0	106	47	98	-1	102
Cc1ccc(C(C)n2cc(C(=O)NCc3ccccn3)nn2)cc1 (configuration not stated)	81	-2	96	1	/	/	/
Cc1ccc(N=C(N)N=C(N)N)c(C)c1	99	-1	95	-15	/	/	/
O=C(/C=C/c1cccc([N+](=O)[O-])c1)N1CCN(c2ccc(F)cc2)CC1	133*	0	109	-8	96	-5	97
Cn1ccsc1=NC(=O)c1ccc(S(C)(=O)=O)c([N+](=O)[O-])c1	98	-2	99	-13	/	/	/
CCNc1nc(NCC)n2c(SCC(=O)Nc3cccc(F)c3)nnc2n1	/	/	/	-10	/	/	/
N#CCC(=O)N/N=C\c1cccc(OC/C=C/c2ccccc2)c1	99	2	96	-5	/	/	/
COc1ccc(Oc2ccc(C(F)(F)F)cc2NC(=O)c2ccc(F)cc2)cc1	133*	28	122	43	102	-8	97
CSc1nc2c(c(=O)[nH]1)C(c1ccccc1)C1=C(CC(C)(C)CC1=O)N2 (configuration not stated)	131*	4	121	7	104	4	111
CCN(Cc1ccccc1)C(=O)COC(=O)c1cc(=O)[nH]c2ccccc12	100	0	105	2	/	/	/
O=C(OCC(=O)c1c[nH]c2ccccc12)c1cccc(S(=O)(=O)N2CCCCCC2)c1	130*	3	128	17	114	5	107
